Screens: PubChem BioAssay, several laboratories
TRPC4 act: TRPC4 (mouse) channel activation; HEK293 TRPC4beta/mu-opioid, Fluo4 calcium fluorescence; active compounds read high; AID 2237; B-score at 10 µM; 310,000 tested, 0.49% active;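 active = B-score above 5 SD of library B-scores, and initial fluorescence ratio not above library mean plus 5 SD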;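 also: positive B-score marks a calcium rise read as TRPC4 activation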
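Assay system – TRPC4beta and mu-opioid receptor HEK293 stable cells · Measured by – Fluo4 fluorescence, kinetic · Schedule – dye loading 45 min room temperature, 110 s kinetic read · Read-out – B-scored integrated calcium fluorescence ratio · Controls – buffer and maximal DAMGO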
TRPC6 activator: activates the mouse TRPC6 cation channel; Q61143; HEK293-TRPC6 membrane potential dye fluorescence; active compounds read high; B-score at 10 µM; 310,000 tested, 0.13% active; AID 2550;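 active = B-score of the integrated fluorescence ratio above library mean plus 3 SD, and starting fluorescence ratio within library mean plus 5 SD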;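 also: higher score means more depolarization so channel activation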
TRPC6 inhibitor: blocks the mouse TRPC6 cation channel; HEK293-TRPC6, membrane potential dye, ACh-evoked depolarization; active compounds read low; B-score at 10 µM; 310,000 tested, 1.1% active; AID 2553;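 active = B-score under library mean minus 3 SD, initial fluorescence not abnormally high, positive integrated signal ratio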;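 also: B-score derived from integrated fluorescence ratio over the kinetic read; more negative B-score means stronger inhibition of depolarization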
TRPC4 inh: TRPC4 (mouse) channel inhibition. HEK293 TRPC4beta/mu-opioid, DAMGO-evoked Fluo4 calcium flux; active compounds read low. 300,000 tested, 0.39% active. B-score at 10 µM. Q9QUQ5;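 active = B-score over 3 SD under the library average, no early fluorescence shift, positive overall ratio signal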
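Material: HEK293 cells with stable TRPC4beta plus mu-opioid receptor expression; probe or stimulus: DAMGO in two steps, submaximal then maximal; technique: Fluo4 calcium fluorescence by kinetic imaging, 5 s 1 Hz baseline; measure: integrated fluorescence ratio relative to baseline, converted to per-well B score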
Platelet DG rel: modulates dense granule release in human platelets; human platelet-rich plasma, SFLLRN dense granule ATP release, luminescence; inhibition, %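 (compounds screened at 7.5 µM in platelet-rich plasma)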; 300,000 tested, 0.22% active;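 active = mean replicate score, as percent of positive control, at or above 50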
TRPC4 PAM: allosteric potentiators of mouse TRPC4 channel | B-score at 10 µM | HEK293 TRPC4beta/mu-opioid, DAMGO EC20, Fluo-4 Ca2+ flux; active compounds read high | Q9QUQ5 | 310,000 tested, 0.42% active | AID 2227;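 active = B-score of calcium response area above 5 SD of library B-scores, with initial fluorescence ratio within 5 SD of library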;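 also: B-score of integrated fluorescence ratio over time as area under calcium response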
TRPC4 spec 2: mouse TRPC4 off-target activity of TRPC6 inhibitors, second screen; shares compounds with TRPC6 inhibitor; HEK293 TRPC4/MOR, membrane potential dye fluorescence; channel activated by saturating DAMGO dose; inhibition, % at 10 µM; 920 tested, 42% active; AID 2776;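 active = compounds whose fluorescence signal differed from control wells by over 3 SD, either direction, in both duplicate plates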
TRPC4 spec: tests whether TRPC6 inhibitors also affect mouse TRPC4. AID 2777. 920 tested, 61% active. shares compounds with TRPC6 inhibitor. HEK293 TRPC4/mu-opioid, membrane potential fluorescence. activity change, negative = inhibition, % at 10 µM;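 active = rise or fall in signal beyond 3 SD of buffer-only wells in both replicate plates, either sign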;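 also: integrated kinetic ratio of fluorescence range over baseline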
HEK293 MPD ctr 2-1: parental HEK293 nonspecific activity of TRPC6 inhibitors, second screen; shares compounds with TRPC6 inhibitor; 920 tested, 31% active; parental HEK293 membrane potential dye fluorescence; maximal acetylcholine challenge after compound addition; signal change vs control, % at 10 µM; AID 2779;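 active = membrane potential signal moving either way by over 3 SD of the maximum-effect control, in both duplicate plates, meaning non-specific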
HEK293 MPD ctr-1: counter-screen for TRPC6 inhibitors: effect in parental HEK293 cells. shares compounds with TRPC6 inhibitor. parental HEK293 membrane potential dye fluorescence. membrane potential signal change, % at 10 µM. 920 tested, 60% active. AID 2780;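 active = membrane potential signal shifting up or down by more than 3 SD of buffer-only wells, on both duplicate plates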
HEK293 MPD ctr-2: parental HEK293 nonspecific activity of TRPC6 modulators | shares compounds with TRPC6 inhibitor | membrane potential dye fluorescence | membrane potential signal change, % at 10 µM | 2,400 tested, 51% active | AID 488924;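 active = membrane potential signal moves up or down beyond 5 SD from buffer-only wells, on both duplicate plates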
HEK293 MPD ctr 2-2: parental HEK293 nonspecific activity of TRPC6 modulators, second screen. inhibition, % at 10 µM. membrane potential dye fluorescence; after compound, maximal acetylcholine stimulation. shares compounds with TRPC6 inhibitor. 2,400 tested, 14% active;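 active = membrane potential signal drops by more than 5 SD from the mean control signal, in both duplicate plates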;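 also: plate controls were acetylcholine ECmax control wells for no effect and buffer only wells for full effect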
TRPC4/MOR mod: tests whether TRPC6 modulators also affect mouse TRPC4 | shares compounds with TRPC6 inhibitor | HEK293 TRPC4/mu-opioid, membrane potential fluorescence | percent change from control (negative = decrease, positive = increase), % at 10 µM | 2,400 tested, 69% active;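 active = membrane potential signal moved up or down beyond 5 SD of buffer control wells, in both duplicate plates, actives on both sides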;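 also: plate controls were assay buffer wells for no effect and DAMGO maximal-effect wells for full effect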
TRPC4 ctr inh 2: mouse TRPC4 off-target activity of TRPC6 modulators, second screen; AID 488928; HEK293 TRPC4/mu-opioid, membrane potential dye fluorescence; stimulated with maximal-effect DAMGO; 2,400 tested, 55% active; inhibition, % at 10 µM; shares compounds with TRPC6 inhibitor;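 active = drop in membrane potential signal beyond 5 SD of the control wells in both duplicate plates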;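 also: TRPC4 counter screen for TRPC6 hits run under conditions tuned for TRPC6 not TRPC4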
TRPC6 block conf: confirmation of mouse TRPC6 inhibitors | 3,300 tested, 43% active | HEK293-TRPC6, membrane potential dye, ACh-evoked depolarization | AID 488960 | inhibition, % at 10 µM | shares compounds with TRPC6 inhibitor;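 active = fluorescence ratio falls more than 5 SD below the full-stimulation control mean, in both duplicate runs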;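 also: integrated fluorescence ratio of peak minus minimum over baseline after agonist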
TRPC6 act conf: confirmation of mouse TRPC6 activators; shares compounds with TRPC6 inhibitor; HEK293-TRPC6 membrane potential dye fluorescence, FDSS; activation, % at 10 µM; 2,800 tested, 11% active;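 active = ratio signal rise beyond 5 SD above unstimulated control wells' mean, seen in both duplicate runs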;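 also: plate controls were buffer EC0 wells for no effect and acetylcholine ECmax response for full effect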
The depositor's hits bear a star; i = inactive; · = no result given. Most compounds without a hit are left out; they make up all but 2.5% or so of the library.

SMILES | TRPC4 act | TRPC6 activator | TRPC6 inhibitor | TRPC4 inh | Platelet DG rel | TRPC4 PAM | HEK293 MPD ctr-2 | HEK293 MPD ctr 2-2 | TRPC4/MOR mod | TRPC4 ctr inh 2 | TRPC6 block conf | TRPC6 act conf | others
Cc1cccc2c1Sc1ccc(Cl)cc1CC2N1CCNCC1 (stereo unspecified) | i | i | -5.1* | i | 7 | i | i | i | i | 61%* | 43%* | i
COc1ccc(-n2nc(C(=O)NCC(=O)N3CCC(C)CC3)c3ccccc3c2=O)cc1Cl | i | i | i | i | -16 | i | · | · | · | · | · | ·
NC(=O)c1ccc(Oc2ccc(Cl)cc2)c([N+](=O)[O-])c1 | i | i | i | i | -6 | i | · | · | · | · | · | ·
CC(C)CCNC(=O)C1CCC(CNS(=O)(=O)c2ccc(Cl)cc2)CC1 (stereo unspecified) | i | i | i | i | -10 | i | · | · | · | · | · | ·
COc1cc(NC(=O)CSCC(=O)Nc2cccc(C(F)(F)F)c2)c(Cl)cc1Cl | i | i | -7.3* | i | 20 | i | · | · | · | · | i | i | TRPC4 spec 2=i;TRPC4 spec=i;HEK293 MPD ctr 2-1=i;HEK293 MPD ctr-1=i
COc1cc2c(cc1OC)C(c1ccc(-c3ccc(Cl)c(Cl)c3)o1)=NCC2 | i | i | i | i | 3 | i | · | · | · | · | · | ·
COC(C#CCCN(C)C)(c1ccccc1)c1ccccc1 | i | i | -6.5* | i | 2 | i | i | 89%* | 14%* | 34%* | 79%* | ·
COc1ccc2nc(C)cc(N3CCC(C(N)=O)CC3)c2c1 | i | i | -9.1* | i | 4 | i | -356%* | 94%* | -60%* | 62%* | 72%* | i
COc1ccc(CNC(=O)[C@H](C)NC(=O)N2CCn3c2nc2ccccc23)cc1 | i | i | i | i | 6 | i | · | · | · | · | · | ·
CN(C)CCN(C(=O)c1ccc2c(c1)OCCO2)c1nc2c(Cl)cccc2s1 | i | i | -7.2* | i | -7 | i | · | · | · | · | 98%* | i | TRPC4 spec 2=26%*;TRPC4 spec=-22%*;HEK293 MPD ctr 2-1=i;HEK293 MPD ctr-1=-288%*
COc1ccc(CCNC(=O)Cn2nnc(-c3cccs3)n2)cc1OC | i | i | -5.8* | i | -4 | i | i | i | i | i | i | i
CCOC(=O)c1ccc(NC(=S)N(CCCN2CCCCCC2)Cc2ccco2)cc1 | i | i | -5.7* | i | 5 | i | i | i | i | 77%* | 56%* | i
CCOC(=O)c1c(-c2ccccc2)oc2cc(CN(C)C)c(O)c(CN(C)C)c12 | i | i | -7.7* | i | -9 | i | · | · | · | · | i | i | TRPC4 spec 2=i;TRPC4 spec=i;HEK293 MPD ctr 2-1=270%*;HEK293 MPD ctr-1=i
CN(C)CCC(=O)c1ccc(Cl)cc1 | i | i | i | i | 10 | i | · | · | · | · | · | ·
CCOc1cc2c(C#N)c(N3CCNCC3)nc(N)c2c(N)n1 | i | i | -5.9* | i | -6 | 12* | -194%* | i | -25%* | i | 38%* | i
Cc1ccccc1OCC(=O)Nc1ccccc1NC(=O)c1ccco1 | i | i | i | i | 2 | i | · | · | · | · | · | ·
CCCn1c(SCC(=O)Nc2cc(Cl)ccc2Cl)n[nH]c1=O | i | i | i | i | 1 | i | · | · | · | · | · | ·
O=S(=O)(O)c1cc2oc(-c3ccccc3)nc2c2ccccc12 | i | i | i | i | -2 | i | · | · | · | · | · | ·
N#C/C(=C\c1ccc(N2CCOCC2)o1)C(=O)NC1CCCCC1 | i | i | i | i | 12 | i | · | · | · | · | · | ·
CCc1ccc(-c2cc(C)no2)cc1S(=O)(=O)N1CCN(C(=O)c2ccco2)CC1 | i | i | i | i | -22 | i | · | · | · | · | · | ·
N=c1c2c3c(sc2ncn1Nc1ccccc1)CCC3 | i | i | -5.3* | i | 0 | i | i | i | -8.5%* | 52%* | 51%* | i
COc1cc(OC)c(NC(=O)Cn2cnc3sc(C)c(S(=O)(=O)N4CCOCC4)c3c2=O)cc1Cl | i | i | i | i | -2 | i | · | · | · | · | · | ·
C=CCN1C2CCCC1CC(NC(=O)Nc1cccc(C(C)=O)c1)C2 (stereo unspecified) | i | i | -5.4* | i | 3 | i | i | i | i | i | 85%* | ·
Cc1cc(NCCO)c2cc(O)ccc2n1 | i | i | -7.8* | i | 0 | i | -252%* | i | -47%* | 38%* | 54%* | i
CCN(CC)CCNC(=O)c1cc2c(=O)n(CC)c3ccccc3c2s1 | i | i | i | i | 4 | i | · | · | · | · | · | ·
CN1CCN(S(=O)(=O)c2ccc(-c3ccc(Cl)cc3)cc2)CC1 | i | i | i | i | -3 | i | · | · | · | · | · | ·
COC(=O)c1c(C)cc(C)n2c1nc1ccccc12 | i | i | -6.8* | i | 5 | i | · | · | · | · | 64%* | i | TRPC4 spec 2=i;TRPC4 spec=-20%*;HEK293 MPD ctr 2-1=i;HEK293 MPD ctr-1=-334%*
